The results in this text go back to PMC9704493 (RSC Advances, 2022).

Structures are written as SMILES.

For experiment [1], the system named is HCT-116 colorectal carcinoma cells. The experiment in a line: MTT cell viability assay, HCT-116. Format: cell-based, human. The settings on record: for Selectivity indices (SI), HCT-116: HCT-116 versus MRC-5 fibroblasts; for GI50: Homo sapiens, HCT-116, 72 h, read-out: GI50 values (M) mean ± SD, HCT-116. In outline: (§1)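 Cells were seeded at 3 × 10^3 per well and grown for 24 h at 37 °C/5% CO2. A T0 plate was read at dosing and the others after 72 h. MTT (5 mg mL−1 in PBS) was added for 2.5 h, formazan dissolved in DMSO, and absorbance read at 550 nm. GI50 was interpolated, in triplicate. SI compares MRC-5 with cancer-line activity.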
(Formazan colour is commonly taken as a measure of viable cells.)

Experiment [2] concerns MCF-7 breast cancer cells. The experiment can be described thus: MTT cell viability assay, MCF-7. Format: cell-based, human. The settings on record: for GI50: Homo sapiens, MCF7, 72 h, read-out: GI50 values (M) mean ± SD, MCF-7; for Selectivity indices (SI), MCF-7: MCF-7 versus MRC-5 fibroblasts. In outline:
as §1

The test system of a further experiment is MRC-5 fibroblasts. The experiment in a line: MTT cell viability assay, MRC-5 normal fibroblasts. The conditions noted are these: for GI50: Homo sapiens, MRC5, 72 h, read-out: GI50 values (M) mean ± SD, MRC-5. Format: cell-based, human. In short, it runs like this: as §1
For the next experiment, the system named is MCF-7 cells. The experiment can be described thus: Cell count assay, MCF-7. Format: cell-based. The conditions noted are these: Homo sapiens, MCF7, 72 h, read-out: growth inhibition, cell count. In outline:
(§2)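 Cancer lines were grown in RPMI 1640 with 10% FBS and 1% glutamine at 37 °C/5% CO2, at ≤30 passages. Cells were seeded at 2 × 10^4 per well in 6-well plates and exposed to test compound at 5 or 10 μM for 72 h. Cells were counted by haemocytometer and expressed as % of control (mean ± SD), from 2 independent experiments in triplicate.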

Experiment [3] concerns HCT-116 cells. The experiment in a line: Cell count assay, HCT-116. Format: cell-based. The conditions noted are these: Homo sapiens, HCT-116, 72 h, read-out: growth inhibition, cell count. In short, it runs like this: as §2
For experiment [4], the system named is HCT-116 cells. The experiment can be described thus: Clonogenic assay, HCT-116 colony formation. Format: cell-based, human. The conditions noted are these: 10 μM, 24 h exposure; second group, printed as HCT-116. In short, it runs like this:
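HCT-116 cells (RPMI 1640, 10% FBS, 1% glutamine) were seeded at 400 per well in 6-well plates and left to attach for 24 h. They were given test compound at 5 or 10 μM for 24 h, with medium alone as control. Cells were then washed with cold PBS and grown in fresh medium at 37 °C until control colonies reached ≥50 cells. Colonies were methanol-fixed, stained with 0.05% methylene blue and counted. Survival fraction is % of control, from five independent trials (n = 2 each).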

The subject of experiment [5] is caspases 3 and 7 in MCF-7 cells. The experiment can be described thus: Caspase-3/7 activity assay, MCF-7. The conditions noted are these: MCF-7, 5 and 10 μM, 72 h. Format: cell-based, human. In short, it runs like this: (§3)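 Cells kept in log growth (passaged twice weekly, 37 °C/5% CO2, ≤30 passages) were seeded at 3 × 10^3 per well in opaque white 96-well plates and allowed 24 h at 37 °C. Test compound was added at 5 and 10 μM from fresh 10 mM DMSO stocks for 72 h. Homogeneous caspase-3/7 reagent was added and mixed at 300–500 rpm for 30 s. After 30 min at room temperature, fluorescence was read at 499 nm and 521 nm. Experiments were run in triplicate and reported as mean ± SD.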

Experiment [6] relates to caspases 3 and 7 in HCT-116 cells. The experiment in a line: Caspase-3/7 activity assay, HCT-116. The conditions noted are these: HCT-116, 5 and 10 μM, 72 h. Format: cell-based, human. In short, it runs like this: as §3

A word on the GI50: it is the concentration that inhibits growth by half. A word on the inhibition: it is the change of the read-out against control, counted positive when it falls.

For the compound `N#Cc1ccc(-c2csc(NN=Cc3cc(Br)ccc3O)n2)cc1` [Compound 3h, 2-(2-(5-Bromo-2-hydroxybenzylidene) hydrazinyl)-4-(4-cyanophenyl) thiazole], in experiment [1], the “Selectivity indices (SI), HCT-116” value is listed as 3.6. Further, the GI50 in experiment [1] came to 4.4e-06 ± 3e-07 M; in experiment [2], 7e-06 ± 3e-07 M; in the experiment on MRC-5 fibroblasts it was 1.58e-05 ± 2e-07 M. Further, the “Selectivity indices (SI), MCF-7” value in experiment [2] is reported as 2.3. Further, the inhibition at 10 µM in the experiment on MCF-7 cells lay within 65 to 70%.

Take `N#Cc1ccc(-c2csc(NN=Cc3c(Cl)cccc3Cl)n2)cc1` [Compound 3n, 2-(2-(2,6-Dichlorobenzylidene)hydrazinyl)-4-(4-cyanophenyl) thiazole]: in experiment [1], the “Selectivity indices (SI), HCT-116” value is listed as 11 and the GI50 was found to be 1.1e-06 ± 5e-07 M. Further, in experiment [2], the GI50 came out at 2.54e-05 ± 1.6e-06 M and the “Selectivity indices (SI), MCF-7” value is given as 0.5. Moreover, in the experiment on HCT-116 cells [3], the inhibition at 5 µM was in the range of 50 to 55% and the inhibition at 10 µM turned out to be 100%. The 50% growth inhibitory concentration (GI50) in the experiment with MRC-5 fibroblasts amounted to 1.21e-05 ± 4e-07 M.

In the case of `N#Cc1ccc(-c2csc(NN=Cc3c(F)c(F)c(F)c(F)c3F)n2)cc1` [3a′, 2-(2-((Pentafluorophenyl)methylene)hydrazinyl)-4-(4-cyanophenyl) thiazole], the colony formation entry with HCT-116 cells [4] is “completely prevented colony formation”. For the same compound, in experiment [1], the “Selectivity indices (SI), HCT-116” value is on record as 2.8 and the GI50 came out at 4.2e-06 ± 1e-06 M. Further, in experiment [2], the GI50 amounted to 1.7e-06 ± 3e-07 M and the “Selectivity indices (SI), MCF-7” value was 6.8. Further, in the experiment on MRC-5 fibroblasts, the GI50 stood at 1.16e-05 ± 6e-07 M. Moreover, the inhibition at 10 µM in the experiment on MCF-7 cells was in the range of 90 to 95%.

Consider `N#Cc1ccc(-c2csc(NN=Cc3ccccc3F)n2)cc1` [Compound 3a, 2-(2-(2-Fluorobenzylidene)hydrazinyl)-4-(4-cyanophenyl) thiazole], for which, in the experiment with HCT-116 cells [4], the colony formation result is listed as “completely prevented colony formation”.

Turning to `N#Cc1ccc(-c2csc(NN=Cc3cc(F)cc(C(F)(F)F)c3)n2)cc1` [Compound 3q, 2-(2-(3-Fluoro-5-(trifluoromethyl)benzylidene) hydrazinyl)-4-(4-cyanophenyl) thiazole], in the experiment with HCT-116 cells [4], the colony formation entry is listed as “completely prevented colony formation”. Besides, in experiment [1], the “Selectivity indices (SI), HCT-116” value worked out at 4.1 and the GI50 amounted to 2.2e-06 ± 1e-07 M. In addition, in experiment [2], the GI50 came to 2.6e-06 ± 1e-07 M and the “Selectivity indices (SI), MCF-7” value came out at 3.5. In addition, the GI50 in the experiment with MRC-5 fibroblasts worked out at 9e-06 ± 1e-07 M.

Turning to `N#Cc1ccc(-c2csc(NN=Cc3sccc3Br)n2)cc1` [3b′, 2-(2-((3-Bromothiophen-2-yl)methylene)hydrazinyl)-4-(4-cyanophenyl) thiazole], the colony formation entry with HCT-116 cells [4] was “completely prevented colony formation”. Moreover, in experiment [1], the “Selectivity indices (SI), HCT-116” value is 12.2 and the GI50 came to 1.6e-06 ± 2e-07 M. In addition, in experiment [2], the GI50 was 3.9e-06 ± 5e-07 M and the “Selectivity indices (SI), MCF-7” value amounted to 5. Further, in the experiment with HCT-116 cells [3], the inhibition at 5 µM is 50 to 55% and the inhibition at 10 µM fell in the range of 90 to 95%. Also, the “caspase 3 and 7 activation” value in experiment [5] is on record as “Significant dose-dependent caspase activation”. In addition, the GI50 in the experiment on MRC-5 fibroblasts is 1.95e-05 ± 3e-07 M. Further, the “more active against the carcinoma cell lines than MRC-5” value in the experiment with MRC-5 fibroblasts (selectivity over MRC-5) is given as > 5 ×. In experiment [6], the “caspase 3 and 7 activation” value is reported as “Significant dose-dependent caspase activation”.

For the compound `COc1ccc(C=NNc2nc(-c3ccc(C#N)cc3)cs2)c(OC)c1` [Compound 3l, 2-(2-(2,4-Dimethoxybenzylidene)hydrazinyl)-4-(4-cyanophenyl) thiazole], the “Selectivity indices (SI), HCT-116” value in experiment [1] is listed as 3.6. Besides, the values for the 50% growth inhibitory concentration (GI50) (in experiment [1]; in experiment [2]; in the experiment with MRC-5 fibroblasts) were 8.4e-06 ± 9e-07 M, 9.2e-06 ± 4e-07 M and 3.01e-05 ± 6e-07 M, respectively. In experiment [2], the “Selectivity indices (SI), MCF-7” value was found to be 3.3. Moreover, the “GI50 values (µM) mean ±SD, MRC-5” value with MRC-5 fibroblasts (MTT, 72 h exposure) is “no significant activity”.

With `N#Cc1ccc(-c2csc(N/N=C/c3ccccc3F)n2)cc1` [a], the GI50 in experiment [1] worked out at 3.1e-06 ± 1.5e-06 M; in experiment [2] it was 3.4e-06 ± 1e-06 M; in the experiment with MRC-5 fibroblasts, 1.66e-05 ± 1e-07 M.

Take `COc1ccc(C=NNc2nc(-c3ccc(C#N)cc3)cs2)c(C)c1` [Compound 3k, 2-(2-(4-Methoxy-2-methylbenzylidene) hydrazinyl)-4-(4-cyanophenyl) thiazole]: in experiment [1], the “Selectivity indices (SI), HCT-116” value is given as 0.4 and the GI50 worked out at 3.7e-05 ± 9e-07 M. Besides, in experiment [2], the GI50 stood at 3.68e-05 ± 2.7e-06 M and the “Selectivity indices (SI), MCF-7” value was determined as 0.4. For the same compound, the GI50 with MRC-5 fibroblasts worked out at 1.61e-05 ± 2e-07 M.

`N#Cc1ccc(-c2csc(NN=Cc3cc(Br)cs3)n2)cc1` [3c′, 2-(2-((4-Bromothiophen-2-yl)methylene)hydrazinyl)-4-(4-cyanophenyl) thiazole]: in experiment [1], the “Selectivity indices (SI), HCT-116” value came to 1.2 and the GI50 turned out to be 6.2e-06 ± 5e-07 M. For the same compound, in experiment [2], the GI50 is 4.3e-06 ± 3e-07 M and the “Selectivity indices (SI), MCF-7” value was determined as 1.8. Further, in the experiment on MRC-5 fibroblasts, the GI50 amounted to 7.6e-06 ± 1e-07 M.

As to `Cc1ccc(C=NNc2nc(-c3ccc(C#N)cc3)cs2)cc1C` [Compound 3t, 2-(2-(3,4-Dimethylbenzylidene)hydrazinyl)-4-(4-cyanophenyl) thiazole], the colony formation result in the experiment on HCT-116 cells [4] was “completely prevented colony formation”. In addition, the “Selectivity indices (SI), HCT-116” value in experiment [1] was 2. Also, the GI50 in experiment [1] amounted to 6.5e-06 ± 2.6e-06 M; in experiment [2], 4.5e-06 ± 1.4e-06 M; in the experiment with MRC-5 fibroblasts, 1.32e-05 ± 3e-07 M. In addition, the “Selectivity indices (SI), MCF-7” value in experiment [2] turned out to be 2.9.

As to `COc1ccc(OC)c(C=NNc2nc(-c3ccc(C#N)cc3)cs2)c1` [Compound 3j, 2-(2-(2,5-Dimethoxybenzylidene)hydrazinyl)-4-(4-cyanophenyl) thiazole], in experiment [1], the “Selectivity indices (SI), HCT-116” value came out at 3.3 and the GI50 was found to be 6.9e-06 ± 2.5e-06 M. Further, in experiment [2], the GI50 stood at 3.7e-06 ± 4e-07 M and the “Selectivity indices (SI), MCF-7” value is recorded as 6.1. Besides, in the experiment with MRC-5 fibroblasts, the GI50 was found to be 2.25e-05 ± 1e-07 M.

As for `N#Cc1ccc(-c2csc(NN=Cc3ccc(C(F)(F)F)cc3C(F)(F)F)n2)cc1` [Compound 3m, 2-(2-(2,4-Bis-(trifluoromethyl)benzylidene) hydrazinyl)-4-(4-cyanophenyl) thiazole], in experiment [1], the “Selectivity indices (SI), HCT-116” value is 3.5 and the GI50 amounted to 4.7e-06 ± 1.3e-06 M. Also, in experiment [2], the GI50 was found to be 2e-06 ± 8e-07 M and the “Selectivity indices (SI), MCF-7” value came out at 8.3. The 50% growth inhibitory concentration (GI50) with MRC-5 fibroblasts was found to be 1.65e-05 ± 6e-07 M.
